Screening results as filed in PubChem.
hERG rescue: compounds protecting human hERG from proarrhythmic drug block; CHO-hERG, FluxOR thallium flux, dofetilide IC70 present; activation (rescue from dofetilide block), less the hit threshold, % at 10 µM; 310,000 compounds, 0.51% hits; AID 1511;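 active means activation above the mean of controls blocked by dofetilide plus 5 SD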;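 further: thallium influx through hERG after potassium depolarization seen as dye fluorescence rise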
KCNK9 block: inhibitors of human KCNK9 two-pore domain potassium channel | Q9NPC2 | HEK293 KCNK9, FluxOR thallium flux fluorescence; active compounds read low | B-score at 10 µM | 310,000 compounds, 1.2% hits;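 active means ratio B-score over 3 SD below the library mean, with starting fluorescence within 5 SD of its mean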;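 further: negative B-score means less thallium flux so channel inhibition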
Kir21 inh: Kir2.1 (mouse) channel inhibition; P35561; HEK293-Kir2.1, FluxOR thallium flux fluorescence; active compounds read low; B-score at 10 µM; 310,000 compounds, 0.85% hits; AID 1672;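 active means fluorescence ratio B-score at or below minus 3 SD of library scores, with starting-brightness B-score within 2 SD, cut at about -4.2 in these data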;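 further: channel flux triggered by added potassium and thallium sulfate stimulus; B-score of peak minus minimum fluorescence over baseline after thallium stimulus; more negative B-score means stronger Kir2.1 block with less thallium influx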
KCNQ1 block: blocks the human KCNQ1 potassium channel; B-score at 10 µM; AID 2642; 310,000 compounds, 1.3% hits; P51787; CHO-K1 KCNQ1, FluxOR thallium flux fluorescence; active compounds read high;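 active means compounds whose thallium flux B-score, printed positive for inhibition, exceeds three library SD while starting fluorescence stays within three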;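 further: channel opened by potassium depolarization with thallium stimulus after 20 min compound exposure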
Target sequence (P51787 whole entry, looked up): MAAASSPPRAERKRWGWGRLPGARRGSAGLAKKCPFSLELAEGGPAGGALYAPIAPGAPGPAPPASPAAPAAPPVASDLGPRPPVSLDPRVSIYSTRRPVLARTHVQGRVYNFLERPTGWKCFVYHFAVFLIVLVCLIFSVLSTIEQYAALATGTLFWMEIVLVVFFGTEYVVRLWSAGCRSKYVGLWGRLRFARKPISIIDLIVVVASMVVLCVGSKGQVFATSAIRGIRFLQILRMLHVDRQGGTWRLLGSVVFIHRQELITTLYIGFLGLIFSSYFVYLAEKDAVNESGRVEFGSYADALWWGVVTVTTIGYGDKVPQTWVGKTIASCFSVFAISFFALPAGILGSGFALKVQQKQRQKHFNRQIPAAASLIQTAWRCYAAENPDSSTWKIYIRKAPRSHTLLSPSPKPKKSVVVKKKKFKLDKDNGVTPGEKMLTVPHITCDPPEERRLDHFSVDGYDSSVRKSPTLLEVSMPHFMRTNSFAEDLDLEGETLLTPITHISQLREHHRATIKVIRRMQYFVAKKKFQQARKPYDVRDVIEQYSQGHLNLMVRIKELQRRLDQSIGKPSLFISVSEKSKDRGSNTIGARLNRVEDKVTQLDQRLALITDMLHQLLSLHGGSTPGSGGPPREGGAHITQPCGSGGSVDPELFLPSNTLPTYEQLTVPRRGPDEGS
KCNQ1 pot: potentiators or activators of human KCNQ1 potassium channel; P51787; CHO-K1 KCNQ1, thallium flux FluxOR fluorescence; active compounds read high; B-score at 10 µM; 310,000 compounds, 0.35% hits;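 active means fluorescence ratio B-score, a plate-corrected score, at least three library SD, with initial intensity B-score within 5 SD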
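System: CHO-K1 cells stably expressing KCNQ1 / Medium: assay buffer for compound exposure, DMSO matched across wells / Reagent: thallium- and potassium-containing depolarizing buffer / Compound: one concentration, matched DMSO / Incubation: 20 min compound pretreatment at room temperature / Measured by: kinetic FluxOR fluorescence, 10 s baseline plus 110 s post-stimulus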
KCNK3 block: human KCNK3 channel inhibition, primary screen; B-score at 10 µM; O14649; 340,000 compounds, 0.84% hits; AID 602410; CHO-KCNK3 thallium flux, FluxOR fluorescence; active compounds read low;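 active means B-score under library mean minus 4 SD, starting fluorescence ratio at most library mean plus 5 SD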;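 further: more negative B-score means stronger inhibition of thallium flux through KCNK3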
KCNK9 block conf: confirmation of human KCNK9 potassium channel inhibitors | shares compounds with KCNK9 block | HEK293 KCNK9 cells, FluxOR thallium flux fluorescence | inhibition, % at 10 µM | 4,900 compounds, 43% hits | AID 492992;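 active means thallium signal inhibited by more than 5 SD of the compound-free buffer control wells, on both duplicate plates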;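 further: 0% = assay buffer control wells without compound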
Kir2-1 spec: mouse Kir2.1 off-target activity of KCNK9 modulators | shares compounds with KCNK9 block | Kir2.1 cells, FluxOR thallium flux fluorescence | inhibition, % at 10 µM | 4,900 compounds, 4% hits | AID 492993;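 active means thallium signal drop more than 5 SD beyond the mean of the no-compound control wells, seen in both duplicate plates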;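 further: signal is fluorescence rise after thallium addition divided by baseline fluorescence; plate controls were assay buffer only for no effect and full block by chlorpromazine control for full effect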
KCNK9 uninduced: second check of KCNK9 modulator effects in non-induced HEK293 cells; shares compounds with KCNK9 block; FluxOR thallium flux; inhibition, % at 10 µM; 4,900 compounds, 40% hits; AID 492997;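 active means thallium signal drop beyond 5 SD of the untreated control mean, on both duplicate plates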;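 further: plate controls were buffer only IC0 wells for no effect and SID17386958 at its maximal inhibitory level for full effect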
* = called active by the depositor; i = inactive; / = no result given. Hits are enriched below; roughly 3.8% of the tested compounds scored in any of these assays.

SMILES	hERG rescue	KCNK9 block	Kir21 inh	KCNQ1 block	KCNQ1 pot	KCNK3 block	KCNK9 block conf	Kir2-1 spec	KCNK9 uninduced
Cc1ccccc1CC1(CO)CCCN(C(=O)c2cccc(Cl)c2)C1 (centres undefined)	-18.7	i	-0.92	i	i	i	i	i	23.5%*
CCCC(=O)N=C1SC2CS(=O)(=O)CC2N1c1ccc(-c2nc3ccc(C)cc3s2)cc1 (centres undefined)	-2.4	i	-0.9	i	i	i	/	/	/
CCCCCC(=O)O[C@]1(C(C)=O)CC[C@H]2[C@@H]3CCC4=CC(=O)CC[C@]4(C)[C@H]3CC[C@@]21C	-5.4	-13.2*	0.01	12*	i	-10*	66.0%*	i	45.0%*
O=C(/C(=C/O)N=Nc1ccccc1)c1ccc(Cl)cc1	-6.8	i	0.66	i	i	i	/	/	/
Clc1ccc(Cn2nc(-c3ccccc3)nc2-c2ccccc2)cc1	-5.9	-11.7*	-0.51	i	i	i	57.5%*	i	54.0%*
O=C(Nc1cccc(-c2nc3ccccc3s2)c1)c1cccs1	-14.9	-10.2*	1.04	i	i	i	49.0%*	i	25.5%*
CCCOCC(O)CC(Cc1ccccc1)C(=O)NN (centres undefined)	-1.4	i	0.64	i	i	i	/	/	/
COc1ccc(C(=O)CN2C(=O)NC3(CCCCCC3)C2=O)cc1	-9.3	i	0.98	i	i	i	/	/	/
CC(Sc1nc2ccccc2c(=O)n1C)C(=O)N(C)C1CCCCC1 (centres undefined)	-20.1	i	-0.96	i	i	i	/	/	/
COc1ccc(NC2CCCN(C(=O)CCc3cccc(Cl)c3)C2)cc1 (centres undefined)	-12.9	i	-4.21*	i	i	i	i	i	i
O=c1c(C/C=C/c2ccccc2)c(O)ccn1Cc1ccc(Cl)cc1Cl	-16.1	i	1.18	9*	i	i	i	i	i
COc1ccccc1Nc1nc2nonc2[nH]c1=O	-7.1	i	2.19	i	i	i	/	/	/
Cc1ccc(S(=O)(=O)/N=C2/NC(=O)/C(=C/c3ccncc3)S2)cc1	-6.7	i	-3.48	i	i	/	/	/	/
CC(Oc1ccc(Cl)cc1Cl)C(=O)Nc1ccncc1 (centres undefined)	-10.7	i	1.53	i	i	i	/	/	/
COc1ccccc1/C=C/c1nc(S(=O)(=O)c2ccccc2)c(N(C)C)o1	-8.4	-10.7*	-0.35	i	i	i	53.0%*	i	28.5%*
COc1ccc(Br)cc1C(=O)Nc1cccc(-c2nnc(-c3ccco3)o2)c1	-4.3	-12*	0	i	i	i	60.0%*	i	i
COc1ccccc1NC(=O)Nc1sccc1-c1nc2ccccc2s1	-5.3	-12.8*	0.08	i	i	i	69.5%*	i	39.5%*
CC(C)C(C)NC(=O)COc1ccc(-c2ccccc2)cc1 (centres undefined)	-10.3	-9.86*	-0.04	i	i	i	34.0%*	i	i
CC(C)(C)C(=O)N1CCN(c2ncnc3scc(-c4ccccc4)c23)CC1	-8.9	i	1.2	i	i	i	/	/	/
O=C(N/N=C/c1cc([N+](=O)[O-])cc(Br)c1O)C12CC3CCC(CC(C3)C1)C2	-22.0	i	0.82	i	25*	i	i	i	i
COc1ccc(-c2c(C)nn3c(N4CCCCCC4)cc(C)nc23)cc1OC	-15.9	i	-0.33	i	i	i	/	/	/
CC(C)c1cccc(C(C)C)c1NC(=O)COC(=O)C1=COCCO1	-5.3	i	0.89	i	i	i	/	/	/
Cc1ccc(/C=C/C(=O)N2CCC(Cc3ccccc3)CC2)cc1	-14.0	i	-1.57	i	i	i	i	i	25.5%*
COc1ccc(NC2CCCN(C(=O)c3ccc4[nH]c(C)c(C)c4c3)C2)cc1 (centres undefined)	-5.1	-11.8*	0.42	i	i	i	i	i	i
N#Cc1cccn1-c1nccc(-c2cccs2)n1	-10.3	i	-0.05	i	i	i	/	/	/
SMILES	hERG rescue	KCNK9 block	Kir21 inh	KCNQ1 block	KCNQ1 pot	KCNK3 block	KCNK9 block conf	Kir2-1 spec	KCNK9 uninduced
Cc1cc(C)cc(-n2cccc2/C=C2/C(=N)N3C(=NC2=O)SN=C3S(C)(=O)=O)c1	-19.1	i	0.23	10*	i	i	i	i	i
COc1ccc(C(=O)CC(=O)C(=O)Nc2cc(C)ccc2C)cc1	-2.2	i	1.41	i	i	i	/	/	/
O=C(N/N=C/c1cccs1)c1cc(-c2cccc3ccccc23)n[nH]1	-4.6	-12.9*	-0.33	i	i	i	53.5%*	i	31.5%*
CSc1ccc(-c2nc3cnccn3c2Nc2ccc3c(c2)OCO3)cc1	-10.5	i	0.32	i	i	i	/	/	/
O=C(Nc1cccc(Cl)c1)Nc1ccccc1-n1ccnc1	-9.3	i	-1.35	i	i	i	/	/	/
O=C(Cc1ccccc1)N/N=C/c1cc(Br)cc(Br)c1O	-6.8	i	-0.68	i	i	i	/	/	/
CC(C)c1ccc(-c2csc3ncnc(N4CCN(C)CC4)c23)cc1	-7.5	i	-1.14	i	i	i	/	/	/
Cc1nn(-c2nc3ccccc3[nH]2)c(=O)c2ccccc12	-3.6	i	-0.49	i	i	i	/	/	/
COc1ccccc1N/C=C(\C#N)c1nc2ccccc2[nH]1	-8.0	i	0.48	i	i	i	/	/	/
Fc1cccc(CCN2CCNC[C@@H]2CC2CCCCC2)c1	/	/	/	/	/	i	/	/	/
